Assay results reported in ChEMBL document CHEMBL1125212, “Dual-action cephalosporins: cephalosporin 3'-quinolone carbamates” (J Med Chem, 1991).
≈ marks a conversion by molar mass, not a printed value.

Experiments:
Enterococcus faecalis = assay: The compound was tested in vitro for minimum inhibitory concentration against Enterococcus faecalis ATCC 29212; format: functional
Method in brief: (§1)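 Agar dilution on Mueller-Hinton agar using 2-fold serial dilutions, giving final 128 to 0.0156 μg/mL (extended to 0.000977 μg/mL where needed). Inoculum was overnight broth culture diluted 100-fold, about 3×10^4 CFU/spot, applied by replicator. MIC read after overnight incubation at 36 °C.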

Pseudomonas aeruginosa [1] = assay: The compound was tested in vitro for minimum inhibitory concentration against Pseudomonas aeruginosa 18S/H; format: functional; method in brief: as §1
Proteus mirabilis = assay: The compound was tested in vitro for minimum inhibitory concentration against Proteus mirabilis 90; format: functional
Method in brief: (§2)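 Proteus MICs by agar dilution on Mueller-Hinton medium containing 3% agar. Serial 2-fold dilutions gave final 128 to 0.0156 μg/mL (further to 0.000977 μg/mL). Inoculum was overnight broth diluted 100-fold, about 3×10^4 CFU/spot. Plates read after overnight incubation at 36 °C.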

Escherichia coli [2] = assay: The compound was evaluated for the inhibition of [14C]- Pen G binding to Escherichia coli UB1005 penicillin-binding protein 3 60 kDa.
Method in brief: (§3)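 Membranes from sonicated E. coli UB1005 were solubilized. Binding to penicillin-binding proteins was measured as inhibition of [14C]penicillin G binding.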

Enterobacter cloacae = assay: The compound was tested in vitro for minimum inhibitory concentration against Enterobacter cloacae P99; format: functional
Pseudomonas aeruginosa [3] = assay: The compound was tested in vitro for minimum inhibitory concentration against Pseudomonas aeruginosa 8780; format: functional; method in brief: as §1
Streptococcus pyogenes = assay: The compound was tested in vitro for minimum inhibitory concentration against Streptococcus pyogenes; format: functional
Method in brief: (§4)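 Streptococci tested by agar dilution on brain heart infusion agar with 20 units/mL bovine liver catalase. Final drug range 128 to 0.0156 μg/mL by 2-fold steps, extended to 0.000977 μg/mL when required. Inoculum about 3×10^4 CFU/spot from overnight broth diluted 100-fold. MIC after overnight incubation at 36 °C.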

Escherichia coli [4] = assay: The compound was tested in vitro for minimum inhibitory concentration against Escherichia coli TEM-1; format: functional; method in brief: as §1
Escherichia coli [5] = assay: The compound was evaluated for the inhibition of [14C]- Pen G binding to Escherichia coli UB1005 penicillin-binding protein 1a 90 kDa.; method in brief: as §3
Escherichia coli [6] = assay: Inhibitory activity on replicative DNA biosynthesis in Escherichia coli H560 (permeabilised cells); format: functional, organism-based
Method in brief: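 E. coli H560 cells permeabilized with toluene. ATP-dependent incorporation of [3H]thymidine into trichloroacetic acid-insoluble material was measured. IC50 taken as the concentration giving 50% inhibition.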

Escherichia coli [7] = assay: The compound was tested in vitro for minimum inhibitory concentration against Escherichia coli ATCC 25922; format: functional; method in brief: as §1
Micrococcus luteus = assay: The compound was tested in vitro for minimum inhibitory concentration against Micrococcus luteus ATCC 9341; format: functional; method in brief: as §1
Klebsiella pneumoniae = assay: The compound was tested in vitro for minimum inhibitory concentration against Klebsiella pneumoniae A; format: functional; method in brief: as §1
Escherichia coli [8] = assay: Minimum inhibitory concentration for inhibition of [14C]- Pen G binding to Escherichia coli UB1005; format: functional; method in brief: as §3
Escherichia coli [9] = assay: Minimum inhibitory concentration required to inhibit the activity of Escherichia coli UB1005; format: functional; method in brief: as §1
Proteus vulgaris = assay: The compound was tested in vitro for minimum inhibitory concentration against Proteus vulgaris 1028 BC; format: functional; method in brief: as §2
Staphylococcus aureus [10] = assay: The compound was tested in vitro for minimum inhibitory concentration against Staphylococcus aureus smith; format: functional; method in brief: as §1
Escherichia coli [11] = assay: The compound was tested in vitro for minimum inhibitory concentration against Escherichia coli 257; format: functional; method in brief: as §1
Serratia marcescens = assay: The compound was tested in vitro for minimum inhibitory concentration against Serratia marcescens 1071; format: functional; method in brief: as §1
Escherichia coli [12] = assay: The compound was evaluated for the inhibition of [14C]- Pen G binding to Escherichia coli UB1005 penicillin-binding protein 1b 90 kDa.; method in brief: as §3
Staphylococcus aureus [13] = assay: The compound was tested in vitro for minimum inhibitory concentration against Staphylococcus aureus 753; format: functional; method in brief: as §1
Escherichia coli [14] = assay: The compound was evaluated for the inhibition of [14C]- Pen G binding to Escherichia coli UB1005 penicillin-binding protein 2 66 kDa.; method in brief: as §3
Streptococcus pneumoniae = assay: The compound was tested in vitro for minimum inhibitory concentration against Streptococcus pneumoniae 6301; format: functional; method in brief: as §4
Escherichia coli [15] = assay: Minimum inhibitory concentration required to inhibit the activity of Escherichia coli ATCC 25922; format: functional; method in brief: as §1
Staphylococcus aureus [16] = assay: The compound was tested in vitro for minimum inhibitory concentration against Staphylococcus aureus 67-0; format: functional; method in brief: as §1
Citrobacter freundii = assay: The compound was tested in vitro for minimum inhibitory concentration against Citrobacter Freundii BS-16; format: functional; method in brief: as §1

SMILES	MIC (Enterococcus faecalis) [µg/mL]	MIC (Pseudomonas aeruginosa [1]) [µg/mL]	MIC (Proteus mirabilis) [µg/mL]	Inhibitory concentration (Escherichia coli [2]) [µg/mL]	MIC (Enterobacter cloacae) [µg/mL]	MIC (Pseudomonas aeruginosa [3]) [µg/mL]	MIC (Streptococcus pyogenes) [µg/mL]	MIC (Escherichia coli [4]) [µg/mL]	Inhibitory concentration (Escherichia coli [5]) [µg/mL]	IC50 (Escherichia coli [6]) [µg/mL]	MIC (Escherichia coli [7]) [µg/mL]	MIC (Micrococcus luteus) [µg/mL]	MIC (Klebsiella pneumoniae) [µg/mL]	MIC (Escherichia coli [8]) [µg/mL]	MIC (Escherichia coli [9]) [µg/mL]	MIC (Proteus vulgaris) [µg/mL]	MIC (Staphylococcus aureus [10]) [µg/mL]	MIC (Escherichia coli [11]) [µg/mL]	MIC (Serratia marcescens) [µg/mL]	Inhibitory concentration (Escherichia coli [12]) [µg/mL]	also measured
CCN1CCN(C(=O)NC(C(=O)N[C@@H]2C(=O)N3C(C(=O)O)=C(COC(=O)N4CCN(c5cc6c(cc5F)c(=O)c(C(=O)O)cn6C5CC5)CC4)CS[C@H]23)c2ccccc2)C(=O)C1=O (stereo partly drawn)	4 (≈ 4.5 µM)	1 (≈ 1.13 µM)	1 (≈ 1.13 µM)	0.5	0.031 (≈ 0.0349 µM)	2 (≈ 2.25 µM)	0.063 (≈ 0.0709 µM)	0.063 (≈ 0.0709 µM)	10	9 (≈ 10.1 µM)	0.063 (≈ 0.0709 µM)	0.125 (≈ 0.141 µM)	0.125 (≈ 0.141 µM)	1 (≈ 1.13 µM)	1 (≈ 1.13 µM)	0.063 (≈ 0.0709 µM)	0.5 (≈ 0.563 µM)	0.063 (≈ 0.0709 µM)	0.125 (≈ 0.141 µM)	10	MIC (Staphylococcus aureus [13]): 1 µg/mL (≈ 1.13 µM); Inhibitory concentration (Escherichia coli [14]): > 100 µg/mL; MIC (Streptococcus pneumoniae): 0.031 µg/mL (≈ 0.0349 µM); MIC (Escherichia coli [15]): 0.06 µg/mL (≈ 0.0675 µM); MIC (Staphylococcus aureus [16]): 4 µg/mL (≈ 4.5 µM); MIC (Citrobacter freundii): 0.063 µg/mL (≈ 0.0709 µM)
O=C(COc1ccccc1)N[C@@H]1C(=O)N2C(C(=O)O)=C(COC(=O)N3CCN(c4cc5c(cc4F)c(=O)c(C(=O)O)cn5C4CC4)CC3)CS[C@H]12	4 (≈ 5.54 µM)	0.5 (≈ 0.693 µM)	0.125 (≈ 0.173 µM)	> 100	0.031 (≈ 0.043 µM)	1 (≈ 1.39 µM)	0.031 (≈ 0.043 µM)	0.063 (≈ 0.0873 µM)	> 100	4.2 (≈ 5.82 µM)	0.063 (≈ 0.0873 µM)	0.031 (≈ 0.043 µM)	0.25 (≈ 0.346 µM)	2 (≈ 2.77 µM)	2 (≈ 2.77 µM)	0.125 (≈ 0.173 µM)	0.25 (≈ 0.346 µM)	0.063 (≈ 0.0873 µM)	0.25 (≈ 0.346 µM)	> 100	MIC (Staphylococcus aureus [13]): 4 µg/mL (≈ 5.54 µM); Inhibitory concentration (Escherichia coli [14]): > 100 µg/mL; MIC (Streptococcus pneumoniae): 0.031 µg/mL (≈ 0.043 µM); MIC (Escherichia coli [15]): 0.06 µg/mL (≈ 0.0831 µM); MIC (Staphylococcus aureus [16]): 4 µg/mL (≈ 5.54 µM); MIC (Citrobacter freundii): 0.063 µg/mL (≈ 0.0873 µM)
N#CCC(=O)N[C@@H]1C(=O)N2C(C(=O)O)=C(COC(=O)N3CCN(c4cc5c(cc4F)c(=O)c(C(=O)O)cn5C4CC4)CC3)CS[C@H]12	4 (≈ 6.11 µM)	0.5 (≈ 0.764 µM)	0.5 (≈ 0.764 µM)	100	< 0.016	1 (≈ 1.53 µM)	0.031 (≈ 0.0474 µM)	0.063 (≈ 0.0962 µM)	> 100	1 (≈ 1.53 µM)	0.063 (≈ 0.0962 µM)	0.125 (≈ 0.191 µM)	0.125 (≈ 0.191 µM)	1 (≈ 1.53 µM)	1 (≈ 1.53 µM)	0.031 (≈ 0.0474 µM)	0.25 (≈ 0.382 µM)	0.063 (≈ 0.0962 µM)	0.125 (≈ 0.191 µM)	> 100	MIC (Staphylococcus aureus [13]): 1 µg/mL (≈ 1.53 µM); Inhibitory concentration (Escherichia coli [14]): > 100 µg/mL; MIC (Streptococcus pneumoniae): 0.031 µg/mL (≈ 0.0474 µM); MIC (Escherichia coli [15]): 0.06 µg/mL (≈ 0.0917 µM); MIC (Staphylococcus aureus [16]): 2 µg/mL (≈ 3.06 µM); MIC (Citrobacter freundii): 0.063 µg/mL (≈ 0.0962 µM)
